Reference: ChEMBL document CHEMBL4673306, “Exploration of nitrogen heterocycle scaffolds for the development of potent human neutrophil elastase inhibitors” (Bioorg Med Chem, 2021)
pIC50: −log10 of the molar value.

Assays:
Neutrophil elastase = molecular target: T1, Neutrophil elastase (Homo sapiens, UniProt P08246); assay: Inhibition of human neutrophil elastase using N-methylsuccinyl-Ala-Ala-Pro-Val-7-amino-4-methylcoumarin as substrate measured for every 30 sec for 10 mins by fluorescence based assay; settings: for pIC50: read-out: IC50
T1 sequence (P08246 whole entry): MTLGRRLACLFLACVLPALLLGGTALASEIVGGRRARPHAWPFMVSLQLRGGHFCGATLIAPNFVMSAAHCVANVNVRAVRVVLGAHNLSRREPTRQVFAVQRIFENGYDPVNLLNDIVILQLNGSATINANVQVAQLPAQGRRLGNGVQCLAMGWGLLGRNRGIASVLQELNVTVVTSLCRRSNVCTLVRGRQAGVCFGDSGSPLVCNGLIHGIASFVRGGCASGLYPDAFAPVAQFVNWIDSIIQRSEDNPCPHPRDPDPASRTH

[1] = Stability of compound in PBS at pH 7.4 assessed as half life by spectrophotometry; type: physicochemical; settings: buffer
Method in brief: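 Spontaneous hydrolysis measured at 20 °C in 0.05 M phosphate buffer, pH 7.4, with compound at 20 μM. Absorbance was read at each compound's characteristic maximum over time until it stopped falling (A∞). k' was taken from the slope of log(At − A∞) versus time, and t1/2 = 0.693/k'.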

SMILES	IC50 (Neutrophil elastase)	pIC50 (Neutrophil elastase)	t1/2 [1] [h]
COc1cccc(CNC(=O)c2cnc3cc(C)nn3c2C)c1	Not Active	–	–
CCOC(=O)c1nn(C(=O)c2cccc(C)c2)c2ncccc12	–	5.70	–
Cc1cccc(C(=O)n2cc(C#N)c3ncccc32)c1	–	–	1.28
Cc1ccc(C(=O)n2nc(C#N)c3cccnc32)cc1	–	5.82	–
N#Cc1nn(C(=O)C2CCCC2)c2ncccc12	–	6.85	–
N#Cc1nn(C(=O)C2CCCCC2)c2ncccc12	–	5.96	–
O=C(C1CC1)n1nc([N+](=O)[O-])c2cccnc21	–	7.68	1.56
CCOC(=O)c1nn(C(=O)C2CC2)c2ccncc12	–	7.16	7.28
N#Cc1cn(C(=O)C2CC2)c2nccnc12	–	–	1.677
Cc1cccc(C(=O)n2nc(C(=O)OC(C)C)c3cccnc32)c1	–	6.01	–
Nc1nn(C(=O)C2CC2)c2ncccc12	–	5.00	–
COc1cccc(NC(=O)c2cnc3cc(C(C)(C)C)nn3c2C)c1	Not Active	–	–
COc1cccc(NC(=O)c2cnc3c(Cl)c(C(C)(C)C)nn3c2C)c1	Not Active	–	–
COc1cccc(CNC(=O)c2cnc3cc(C(C)(C)C)nn3c2C)c1	Not Active	–	–
N#Cc1nn(C(=O)C2CC2)c2ncccc12	–	7.47	–
COc1cccc(NC(=O)c2cnn3c(C)c(C(C)=O)cnc23)c1	Not Active	–	–
N#Cc1cn(C(=O)C2CC2)c2cnccc12	–	6.74	–

SMILES	IC50 (Neutrophil elastase)	pIC50 (Neutrophil elastase)	t1/2 [1] [h]
COc1cccc(CNC(=O)c2cnc3c(Cl)c(C(C)(C)C)nn3c2C)c1	Not Active	–	–
Cc1cccc(C(=O)n2nc(C(F)(F)F)c3cnccc32)c1	–	7.48	1.777
Cc1cccc(C(=O)n2nc(C(F)(F)F)c3cccnc32)c1	–	6.38	–
CCOC(=O)c1nn(C(=O)c2cccc(C)c2)c2ccncc12	–	7.80	2.45
Cc1cccc(C(=O)n2nc(C#N)c3cnccc32)c1	–	8.00	0.203
O=C(C1CC1)n1nc(C(F)(F)F)c2cnccc21	–	7.06	6.435
O=C(C1CC1)n1ccc2nccnc21	–	5.10	–
Cc1cccc(C(=O)n2nc(C#N)c3cccnc32)c1	–	6.48	–
N#Cc1cn(C(=O)C2CC2)c2cccnc12	–	7.64	4.472
N#Cc1nn(C(=O)c2ccccc2)c2ncccc12	–	6.80	–
O=C(C1CC1)n1nc(C(F)(F)F)c2cccnc21	–	7.30	14.7
Cc1cccc(C(=O)n2cc(C#N)c3cnccc32)c1	–	–	2.722
N#Cc1nn(C(=O)C2CC2)c2ccncc12	–	7.10	1.32
COc1cccc(CNC(=O)c2cnn3c(C)c(C(C)=O)cnc23)c1	Not Active	–	–
COc1cccc(NC(=O)c2cnc3cc(C)nn3c2C)c1	Not Active	–	–
N#Cc1nn(Cc2ccccc2)c2ncccc12	Not Active	–	–
Cc1cccc(C(=O)n2nc(C)c3cnccc32)c1	–	6.12	–
